From ChEMBL document CHEMBL1153536, “5-lipoxygenase-activating protein inhibitors: development of 3-[3-tert-butylsulfanyl-1-[4-(6-methoxy-pyridin-3-yl)-benzyl]-5-(pyridin-2-ylmethoxy)-1H-indol-2-yl]-2,2-dimethyl-propionic acid (AM103)” (J Med Chem, 2009) come the findings set out here.

Molecules are shown by their SMILES. Activity calls are given as the source filed them. The rule behind the calls is not given here.

Data set [1] deals with T1, Cytochrome P450 3A4 (Homo sapiens, UniProt P08684). Put plainly: Inhibition of CYP3A4 assessed as inhibition rate.
T1 sequence (P08684 whole entry): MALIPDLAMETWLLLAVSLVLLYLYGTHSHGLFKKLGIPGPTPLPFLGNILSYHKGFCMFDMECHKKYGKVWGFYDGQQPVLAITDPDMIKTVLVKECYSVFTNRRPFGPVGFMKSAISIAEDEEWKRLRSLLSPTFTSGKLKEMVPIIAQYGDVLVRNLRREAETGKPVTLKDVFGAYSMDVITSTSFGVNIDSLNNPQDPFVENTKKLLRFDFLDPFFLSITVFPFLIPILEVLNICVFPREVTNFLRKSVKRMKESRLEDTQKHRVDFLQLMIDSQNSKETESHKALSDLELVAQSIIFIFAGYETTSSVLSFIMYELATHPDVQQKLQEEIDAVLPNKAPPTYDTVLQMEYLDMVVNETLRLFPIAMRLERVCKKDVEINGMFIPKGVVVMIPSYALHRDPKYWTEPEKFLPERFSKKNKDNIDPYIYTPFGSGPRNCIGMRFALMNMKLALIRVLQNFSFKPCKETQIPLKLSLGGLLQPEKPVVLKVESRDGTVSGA
Data set [2] is described as follows: Bioavailability in dog at 2 mg/kg, iv and 5 mg/kg, po. It counts as ADME, organism-based, Canis lupus familiaris. To be noted: in vivo.
The target of data set [3] is T2, Arachidonate 5-lipoxygenase-activating protein (Homo sapiens, UniProt P20292).
T2 sequence (P20292 whole entry): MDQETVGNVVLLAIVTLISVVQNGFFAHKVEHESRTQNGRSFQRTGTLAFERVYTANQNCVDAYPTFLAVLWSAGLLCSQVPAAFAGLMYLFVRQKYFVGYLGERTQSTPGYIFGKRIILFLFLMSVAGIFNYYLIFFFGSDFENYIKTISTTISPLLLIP
The data set can be described thus: Displacement of [3H]3-[5-(pyrid-2-ylmethoxy)-3-tert-butylthio-1-benzyl-indol-2-yl]-2,2-dimethylpropionic acid from FLAP in human polymorphonuclear cell membrane.

A short description of data set [4]: Inhibition of calcium ionophore A-23187-stimulated LTB4 production in human leukocytes by ELISA. It counts as functional, cell-based. To be noted: Leukocyte. The method in brief: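 Dextran-sedimented, hypotonically lysed human leukocytes at 1.25 × 10^5 cells/mL, preincubated 5 min at 37 °C with compound in DMSO. Stimulated 5 min at 37 °C with A23187 (5 μL of 0.5 mM into 250 μL). Supernatant LTB4 measured by ELISA at 1:4 dilution; IC50 by nonlinear regression of % inhibition vs log concentration.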

For data set [5], the system named is Blood. The data set can be described thus: Inhibition of calcium ionophore A-23187-stimulated LTB4 production in human whole blood by ELISA. It counts as functional, tissue-based. A digest of the protocol: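 Heparinized human whole blood preincubated 15 min at 37 °C with compound in DMSO. Stimulated 30 min at 37 °C with A23187 (2 μL of 1.5 mM into 150 μL). Plasma LTB4 measured by ELISA at 1:100 dilution; IC50 by nonlinear regression. A single value is one assay averaging two donors.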
(An ELISA detects its analyte on a solid surface through an enzyme-linked reagent.)

Data set [6] addresses T1, Cytochrome P450 3A4. The data set can be described thus: Inhibition of CYP3A4. It counts as ADME.
Data set [7] deals with Cytochrome P450 2C9 (Homo sapiens, UniProt P11712). Put plainly: Inhibition of CYP2C9. It counts as ADME.
Sequence of Cytochrome P450 2C9 (P11712 whole entry): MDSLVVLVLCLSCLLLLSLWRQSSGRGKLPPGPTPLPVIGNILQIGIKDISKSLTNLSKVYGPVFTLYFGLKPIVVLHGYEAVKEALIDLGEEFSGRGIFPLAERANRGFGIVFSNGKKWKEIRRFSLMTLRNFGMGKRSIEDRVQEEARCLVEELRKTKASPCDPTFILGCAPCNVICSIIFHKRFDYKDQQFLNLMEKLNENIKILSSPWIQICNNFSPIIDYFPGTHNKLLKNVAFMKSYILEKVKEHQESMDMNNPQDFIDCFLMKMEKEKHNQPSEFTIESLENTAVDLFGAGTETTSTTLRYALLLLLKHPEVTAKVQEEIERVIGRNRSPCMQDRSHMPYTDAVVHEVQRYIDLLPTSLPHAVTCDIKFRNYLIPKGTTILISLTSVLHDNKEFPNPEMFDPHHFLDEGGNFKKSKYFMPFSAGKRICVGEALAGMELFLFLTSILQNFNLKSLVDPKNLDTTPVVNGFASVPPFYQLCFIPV
The target of data set [8] is Cytochrome P450 2D6 (Homo sapiens, UniProt P10635). Put plainly: Inhibition of CYP2D6. Format: ADME.
Sequence of Cytochrome P450 2D6 (P10635 whole entry): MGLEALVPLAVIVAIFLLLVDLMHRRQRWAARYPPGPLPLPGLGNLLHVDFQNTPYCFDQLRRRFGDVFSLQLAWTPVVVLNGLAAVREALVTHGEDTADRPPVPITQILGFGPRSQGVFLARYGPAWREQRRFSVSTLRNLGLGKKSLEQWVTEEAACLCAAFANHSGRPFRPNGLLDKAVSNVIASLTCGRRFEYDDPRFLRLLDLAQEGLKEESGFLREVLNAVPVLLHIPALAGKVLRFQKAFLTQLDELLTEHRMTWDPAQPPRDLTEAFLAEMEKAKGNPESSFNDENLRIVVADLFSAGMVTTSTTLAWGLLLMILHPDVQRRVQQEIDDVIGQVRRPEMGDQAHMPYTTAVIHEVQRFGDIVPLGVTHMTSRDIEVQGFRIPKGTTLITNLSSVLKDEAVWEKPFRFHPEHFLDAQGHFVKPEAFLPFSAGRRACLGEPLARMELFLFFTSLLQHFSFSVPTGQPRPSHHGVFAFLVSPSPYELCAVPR
Data set [9] concerns the target T3, Cytochrome P450 1A2 (Homo sapiens, UniProt P05177).
T3 sequence (P05177 whole entry): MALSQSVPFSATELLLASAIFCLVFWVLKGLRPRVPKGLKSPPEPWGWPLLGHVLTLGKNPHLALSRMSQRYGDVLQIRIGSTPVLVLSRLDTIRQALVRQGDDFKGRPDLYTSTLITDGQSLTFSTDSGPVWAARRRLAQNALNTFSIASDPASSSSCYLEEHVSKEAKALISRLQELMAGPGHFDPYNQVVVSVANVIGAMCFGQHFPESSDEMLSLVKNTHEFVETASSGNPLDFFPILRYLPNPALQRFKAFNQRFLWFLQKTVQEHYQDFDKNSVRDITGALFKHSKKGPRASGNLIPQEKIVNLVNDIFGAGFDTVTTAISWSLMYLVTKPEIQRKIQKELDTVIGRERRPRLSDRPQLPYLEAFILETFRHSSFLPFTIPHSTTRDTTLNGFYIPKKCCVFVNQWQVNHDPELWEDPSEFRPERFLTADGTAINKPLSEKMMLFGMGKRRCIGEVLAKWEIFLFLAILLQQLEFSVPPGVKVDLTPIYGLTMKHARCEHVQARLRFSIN
Put plainly: Inhibition of CYP1A2. It counts as ADME.

Data set [10] is described as follows: (§1) Bioavailability in Sprague-Dawley rat at 2 mg/kg, iv and 10 mg/kg, po. Format: ADME, organism-based. To be noted: Sprague-Dawley, in vivo. A digest of the protocol:
(§2)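 Male rats fasted overnight, 2 or 3 per route. Dosing was 2 mg/kg i.v. as a jugular bolus in PEG400/ethanol/water (40/10/50) and 10 mg/kg p.o. by gavage in 0.5% methylcellulose. Jugular cannula blood was sampled up to 24 h (8-9 samples). Plasma was acetonitrile-precipitated with buspirone internal standard and quantified by LC-MS/MS, positive ESI MRM, calibration […], LLOQ 1-5 ng/mL.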

A short description of data set [11]: Half life in Sprague-Dawley rat at 2 mg/kg, iv. It counts as ADME, organism-based. The conditions noted are these: in vivo. Also noted: dose 2 mg/kg, route intravenous. The method in brief: as §2
Data set [12] can be described thus: Cmax in Sprague-Dawley rat after 10 mg/kg oral dose. Format: ADME, organism-based. Also noted: dose 10 mg/kg, route oral. The conditions noted are these: in vivo. The method in brief:
as §2

Data set [13] can be described thus: AUC in Sprague-Dawley rat at 10 mg/kg, po. To be noted: plasma. Also noted: dose 10 mg/kg, route oral. Format: ADME, organism-based. A digest of the protocol:
as §2

The nature of data set [14]: Clearance in Sprague-Dawley rat at 2 mg/kg, iv and 10 mg/kg, po. It counts as ADME, organism-based. To be noted: in vivo. A digest of the protocol: as §2
The nature of data set [15]: Volume of distribution at steady state in Sprague-Dawley rat at 2 mg/kg, iv and 10 mg/kg, po. Format: ADME, organism-based. To be noted: in vivo, read-out: Vdss. The method in brief:
as §2

For data set [16], the target named is Cytochrome P450 2C19 (Homo sapiens, UniProt P33261). Put plainly: Inhibition of CYP2C19. It counts as ADME.
Sequence of Cytochrome P450 2C19 (P33261 whole entry): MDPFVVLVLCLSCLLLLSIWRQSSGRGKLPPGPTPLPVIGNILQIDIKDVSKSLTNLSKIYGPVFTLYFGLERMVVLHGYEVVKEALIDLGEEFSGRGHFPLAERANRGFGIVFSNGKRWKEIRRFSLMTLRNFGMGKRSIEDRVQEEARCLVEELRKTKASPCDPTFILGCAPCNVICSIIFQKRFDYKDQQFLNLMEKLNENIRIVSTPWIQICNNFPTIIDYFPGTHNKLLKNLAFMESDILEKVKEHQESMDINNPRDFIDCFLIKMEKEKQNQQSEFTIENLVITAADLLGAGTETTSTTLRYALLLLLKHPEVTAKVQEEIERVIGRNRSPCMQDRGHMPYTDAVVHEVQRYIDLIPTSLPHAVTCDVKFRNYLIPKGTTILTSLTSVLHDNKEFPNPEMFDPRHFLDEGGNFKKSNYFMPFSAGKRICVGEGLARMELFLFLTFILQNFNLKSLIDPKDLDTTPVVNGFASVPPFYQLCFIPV
Data set [17] in a line: Volume of distribution in dog at 2 mg/kg, iv and 5 mg/kg, po. It counts as ADME, organism-based, Canis lupus familiaris. To be noted: in vivo.
Data set [18] in a line: Half life in dog at 2 mg/kg, iv. It counts as ADME, organism-based, Canis lupus familiaris. Also noted: dose 2 mg/kg, route intravenous. To be noted: in vivo.
The subject of data set [19] is Mus musculus. The data set can be described thus: Antiasthamatic activity against ovalbumin-induced airway lung inflammation in BALB/c mouse bronchoalveolar lavage model assessed as inhibition of increase om cysteinyl leukotrienes level at 10 mg/kg, po every 6 hrs administered 2 hrs prior to ovalbumin-challenge after 24 hrs. Format: functional. A digest of the protocol:
(§3)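 Female BALB/c mice (20-25 g) were sensitized i.p. with OVA 100 μg/alum on days 0 and 14, then given intranasal OVA 50 μg in saline on day 21 under isoflurane. Oral 0.5% methocel vehicle or drug 10 mg/kg started 2 h before challenge, then every 6 h (4 doses). BAL with 4 × 0.3 mL PBS at 24 h; CysLTs and IL-5 by EIA, EPO by peroxidase assay.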

Data set [20] deals with Mus musculus. Put plainly: Antiasthamatic activity against ovalbumin-induced airway lung inflammation in BALB/c mouse bronchoalveolar lavage model assessed as inhibition of increase in eosinophile peroxidase level at 10 mg/kg, po every 6 hrs administered 2 hrs prior to ovalbumin-challenge after 24 hrs. Format: functional. The method in brief:
as §3

Data set [21] deals with Mus musculus. Put plainly: Antiasthamatic activity against ovalbumin-induced airway lung inflammation in BALB/c mouse bronchoalveolar lavage model assessed as inhibition of increase in IL5 level at 10 mg/kg, po every 6 hrs administered 2 hrs prior to ovalbumin-challenge after 24 hrs. Format: functional, organism-based. Also noted: dose 10 mg/kg. The method in brief:
as §3

Data set [22] can be described thus: Plasma concentration in BALB/c mouse at 10 mg/kg, po after 6 hrs. Format: ADME, organism-based. More on the design: dose 10 mg/kg, route oral. A digest of the protocol: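 Female BALB/c mice, separate cohort (n = 6). Single oral dose 10 mg/kg; plasma drug level measured 6 h post-dose.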
The subject of data set [23] is Rattus norvegicus. The description is as §1. Format: ADME, organism-based. To be noted: in vivo. A digest of the protocol: as §2
Data set [24] deals with P2Y purinoceptor 12 (Homo sapiens, UniProt Q9H244). Put plainly: Agonist activity at human P2Y12 receptor. It counts as functional.
Sequence of P2Y purinoceptor 12 (Q9H244 whole entry): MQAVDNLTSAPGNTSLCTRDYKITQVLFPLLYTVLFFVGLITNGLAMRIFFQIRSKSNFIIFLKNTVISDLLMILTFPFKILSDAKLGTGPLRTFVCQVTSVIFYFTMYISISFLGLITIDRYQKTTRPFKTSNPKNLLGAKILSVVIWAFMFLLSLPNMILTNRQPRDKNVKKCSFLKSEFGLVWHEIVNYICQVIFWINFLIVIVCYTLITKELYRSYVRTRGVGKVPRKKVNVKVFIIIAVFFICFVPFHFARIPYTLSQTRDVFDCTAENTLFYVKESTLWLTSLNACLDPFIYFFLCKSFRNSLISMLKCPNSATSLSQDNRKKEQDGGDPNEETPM
The target of data set [25] is CYP3A4 (Homo sapiens, UniProt P08684). The data set can be described thus: Inhibition of CYP3A4 at 10 uM. Format: ADME.
Sequence of CYP3A4 (P08684 whole entry): as the sequence (P08684 whole entry) above
Data set [26] can be described thus: Half life in Sprague-Dawley rat at 10 mg/kg, po. Format: ADME, organism-based. More on the design: dose 10 mg/kg, route oral. The conditions noted are these: in vivo. A digest of the protocol:
as §2

In data set [27] the test system is Rattus norvegicus. Put plainly: Volume of distribution at steady state in Sprague-Dawley rat at 10 mg/kg, po. It counts as ADME, organism-based. More on the design: dose 10 mg/kg, route oral. The conditions noted are these: in vivo. The method in brief: as §2
Data set [28] can be described thus: Clearance in Sprague-Dawley rat 10 mg/kg, po. It counts as ADME, organism-based. More on the design: dose 10 mg/kg, route oral. To be noted: in vivo. A digest of the protocol: as §2

As to `COc1ccc(-c2ccc(Cn3c(CC(C)(C)C(=O)O)c(SC(C)(C)C)c4cc(OCc5ccccn5)ccc43)cc2)cn1`, the TDI in [1] came to 0.015 min⁻¹. For the same compound, the figures for the bioavailability in data set [2] and in data set [10] were 64% and 100%, respectively. Also, the IC50 is 4.2 nM in [3]; 0.5 nM in data set [4]; 349 nM in [5]; greater than 50000 nM in [6]; greater than 50000 nM in data set [7]; greater than 30000 nM in data set [8]. In addition, the concentration for half-maximal inhibition (IC50) in data set [9] and in data set [16] was greater than 50000 nM throughout. In addition, the values for the half-life in data set [11] and in data set [18] were 2.2 h and 5.2 h, respectively. Besides, the peak level in data set [12] (Cmax) was 9000 ng/mL. The AUC in [13] is 26000 ng·h/mL. The compound further returned a clearance in data set [14] of 5.4 mL/min/kg. The Vd in [15] stood at 0.3 L/kg; in data set [17], 0.41 L/kg. The inhibition in vivo at 10 mg/kg in [19] and in [20] was 60% each time. Moreover, the outcome in data set [21] was Active. In data set [22], this compound yielded a concentration at 6 h of 406 nM.
Consider `COc1ccc(-c2ccc(Cn3c(CC(C)(C)C(=O)O)c(SC(C)(C)C)c4cc(OCc5ccccn5)ccc43)cc2)nn1`, for which the IC50 in data set [3] is 4 nM; in data set [4] it was 3.6 nM; in data set [5] it was 1580 nM; in data set [6] it was 15100 nM; in data set [7] it was 26900 nM; in [8], greater than 30000 nM. In [23], this compound came in with an F of 42%. The compound also gave a half-life in data set [11] of 2.1 h. For the same compound, the peak level in [12] (Cmax) was 7900 ng/mL. Besides, the Vd in data set [15] was 0.47 L/kg.
`CCCCC/C=C\C\C=C/C=C/C=C/[C@@H](SC[C@H](N)C(=O)O)[C@@H](O)CCCC(=O)O` [LEUKOTRIEN E4] displayed an EC50 in data set [24] of 1.3 nM.
In the case of `COc1ccc(-c2ccc(Cn3c(CC(C)(C)C(=O)O)c(SC(C)(C)C)c4cc(OCc5ccccn5)ccc43)cc2)nc1`, the IC50 in data set [3] is 6.8 nM; in [4], 4.1 nM; in [5], 277 nM; in data set [7], greater than 10000 nM; in [8], greater than 10000 nM. Besides, at 10 µM the inhibition in data set [25] was 61%. The bioavailability in [10] turned out to be 100%. In data set [12], this compound displayed a Cmax of 21800 ng/mL. This compound also returned an AUC in data set [13] of 61600 ng·h/mL. For the same compound, the half-life in data set [26] is 1.9 h. For the same compound, the Vdss in data set [27] is 0.51 L/kg. Besides, the CL/F in data set [28] worked out at 2.8 mL/min/kg.

The term bioavailability denotes dose-corrected exposure relative to a reference, in per cent. Read a high bioavailability as much systemic uptake. Usually IC50 stands for the midpoint of a concentration-inhibition curve. Usually half-life stands for the time in which the quantity being followed falls by half. What is called Cmax is the peak of the concentration-time curve. The term AUC denotes the area under the concentration-time curve, a measure of exposure. A lower AUC goes with low exposure. Broadly, the inhibition in vivo is the change of the read-out against control, counted positive when it falls. As usually defined, the EC50 is the concentration that produces a half-maximal response. As a reminder, the inhibition is the relative decrease from the control value, in per cent. A high value points to a strong effect. By CL/F is commonly meant clearance divided by bioavailability, as obtained after extravascular dosing.
